Bioassay records from PubChem.
STEP inh = STEP phosphatase inhibitors, primary screen, biochemical, fluorescence intensity, uHTS; Tyrosine-protein phosphatase non-receptor type 5 (Homo sapiens), P54829; recombinant STEP, OMFP fluorogenic substrate; inhibition, % at 20 µM; 0.25% of 360,000 active;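 active means inhibition at 20 µM, scaled per plate between control wells, above about 37%, limit read from the data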;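 further: 0% = DMSO with enzyme and substrate and 100% = substrate only without enzyme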
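Material: STEP (striatal-enriched tyrosine phosphatase) enzyme, cell-free | Medium: 50 mM Bis-Tris pH 6.0 with 2.5 mM DTT and 0.005% Tween 20 | Read-out: Percent inhibition scaled to no-enzyme and uninhibited-enzyme controls, plate-pattern corrected | Signal: Fluorescence read at 480 nm ex / 540 nm em | Times: 20 min reaction, room temperature, in the dark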
SUMO1-SIM PPI = modulators of SUMO1 protein-protein interactions, primary screen, biochemical, uHTS | Small ubiquitin-related modifier 1 (Homo sapiens), P63165 | SUMO1 binding to a labelled peptide, TR-FRET, 1 h | 0.33% of 360,000 active | inhibition, % at 20 µM; in the data active means inhibition above about 37%
Target sequence (P63165 whole entry, looked up): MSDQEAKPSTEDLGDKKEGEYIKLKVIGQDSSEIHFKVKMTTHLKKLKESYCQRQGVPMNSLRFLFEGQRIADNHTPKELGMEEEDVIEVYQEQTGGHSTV
LMPTP block = LMPTP phosphatase inhibitors, primary screen, biochemical, fluorescence intensity, uHTS. recombinant LMPTP-A, OMFP fluorogenic substrate. inhibition, % at 20 µM. 0.22% of 360,000 active. AID 651560, 2012;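 active means compounds that cut the enzyme signal by at least half of the control window in the single-dose screen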;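 further: plate controls were DMSO wells with enzyme plus substrate for no effect and substrate without enzyme for full effect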
Target sequence (P24666 whole entry, looked up): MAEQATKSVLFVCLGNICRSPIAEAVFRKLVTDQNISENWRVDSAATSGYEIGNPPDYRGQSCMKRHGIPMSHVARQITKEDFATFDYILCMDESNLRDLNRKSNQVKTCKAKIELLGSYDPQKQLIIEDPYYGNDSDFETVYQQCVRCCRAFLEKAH
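Buffer or medium: Bis-Tris pH 6.0, DTT, detergent; Assay system: LMPTP-A enzyme; Quantity: 0.625 nM enzyme; Detection: endpoint fluorescence intensity; Times: 50 min dark incubation at room temperature; Controls: substrate-only low control, DMSO enzyme-plus-substrate high control; Doses: single 20 µM dose; Read-out: percent inhibition versus substrate-only and uninhibited controls; Reagent: 400 µM OMFP.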
DNMT1 inh = human DNMT1 methyltransferase inhibitors, primary screen, biochemical, molecular beacon, fluorescence, HinP1I cleavage, uHTS | DNA (cytosine-5)-methyltransferase 1 (Homo sapiens), P26358 | inhibition (reported as % activation of signal), % at 10 µM | AID 588458, 2011 | 0.83% of 360,000 active; in the data active means inhibition above about 50%
Scp1 inh = Scp-1 phosphatase inhibitors, primary screen, biochemical, colorimetric, uHTS | Carboxy-terminal domain RNA polymerase II polypeptide A small phosphatase 1 (Homo … | Recombinant Scp1, phosphopeptide, malachite green phosphate absorbance | inhibition, % at 20 µM | 0.88% of 340,000 active | AID 493091, 2011;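 active means inhibition above about 50% at 20 µM, limit read from the data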;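 further: plate controls were DMSO wells with enzyme for no effect and wells lacking enzyme for full effect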
Target sequence (Q9GZU7 76-261 limits assumed): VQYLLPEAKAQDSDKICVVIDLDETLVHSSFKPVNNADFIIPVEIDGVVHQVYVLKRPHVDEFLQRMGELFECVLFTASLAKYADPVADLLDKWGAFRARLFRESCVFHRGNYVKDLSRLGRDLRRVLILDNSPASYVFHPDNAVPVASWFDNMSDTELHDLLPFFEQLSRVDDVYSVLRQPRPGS
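assay system = SCP-1 phosphatase catalytic domain, residues 76-261 | buffer or medium = 50 mM Tris acetate pH 5.5, 0.005% Tween-20, 10 mM MgCl2 | incubation = enzyme reaction 45 min at room temperature, colour 5 min, stabilisation 30 min | signal = Phosphate-binding colour reagent, absorbance read at 630 nm | measure = % inhibition at 20 µM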
Scp-1 conf = Scp-1 phosphatase inhibitors, retest, confirmation, biochemical, colorimetric, single concentration. recombinant SCP-1 catalytic domain, phosphate release, malachite green absorbance. shares compounds with Scp1 inh. inhibition, % at 20 µM. 61% of 2,500 active. AID 540281, 2011;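 further: plate controls were DMSO with enzyme for no effect and buffer wells lacking enzyme for full effect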
Scp-1 MG ctr = colorimetric readout interference by compounds, confirmation, artefact control for Scp-1 inhibitor project, biochemical, single concentration; shares compounds with Scp1 inh; Colorimetric interference counterscreen, malachite green absorbance 630 nm; apparent inhibition (interference), % at 20 µM; 2,500 tested, under 10 active; AID 540313, 2011;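 further: compounds added after enzyme reaction finished so only phosphate colour detection is probed; plate controls were DMSO wells with completed Scp-1 reaction for no effect and substrate wells lacking enzyme for full effect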
Scp1 DSF = Scp-1 binding by thermal shift, confirmation, orthogonal assay for Scp-1 inhibitor project, biophysical, differential scanning fluorimetry; Recombinant SCP1, Sypro Orange thermal shift Tm; shares compounds with Scp1 inh; 25% of 1,500 active; thermal shift relative to vanadate control, % at 40 µM; AID 540329, 2011;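 active means substances whose mean melting-temperature shift, as a percentage of the reference inhibitor's shift, reaches about 5.3%, limit read from the data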;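 further: 0% = Tm of DMSO wells and 100% = Tm with sodium orthovanadate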
DNMT1 confirm = DNMT1 methyltransferase inhibitor retest, confirmation, biochemical, molecular beacon, fluorescence, single concentration; DNMT1 molecular beacon HinP1I cleavage; AID 602385, 2012; shares compounds with DNMT1 inh; 8% of 2,300 active; inhibition, % at 10 µM;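 active means average inhibition of at least 30% in the single-concentration confirmation test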
DNMT1 interf = beacon fluorescence artifact counter-screen. shares compounds with DNMT1 inh. DNMT1 molecular beacon spectral interference counterscreen, fluorescence 485/520. activation (fluorescence interference), % at 10 µM. 1% of 2,300 active. AID 602387;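 active means activation of at least 30% at 10 µM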;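 further: DNMT1 catalytic domain with a HinP1I cleavage step and a FAM/dabcyl DNA beacon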
Numbers without * were called inactive; . = no result shown. Shown are actives, neighbours in structure and some others; about 1.7% of the full set was active somewhere.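 How the source made its calls, unless noted: active means inhibition of at least 30% at 20 µM; inactive means the rest.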

SMILES	STEP inh	SUMO1-SIM PPI	LMPTP block	DNMT1 inh	Scp1 inh	Scp-1 conf	Scp-1 MG ctr	Scp1 DSF	DNMT1 confirm	DNMT1 interf
O=C(N/N=C/C=C\c1ccccc1[N+](=O)[O-])c1cc(-c2ccc3ccccc3c2)n[nH]1	30	-1	42	68*	96*	86*	-4	2	4	-4
O=C(N/N=C/c1ccc2c(c1)OCO2)C1CC1	-1	-15	1	2	-5	.	.	.	.	.
Cc1cccc(/C=N/NC(=O)Cc2ccc(Cl)cc2)c1O	2	8	2	2	-6	.	.	.	.	.
NS(=O)(=O)c1ccc(NC(=O)/C=C/c2ccco2)cc1	5	0	4	62*	68*	64*	-5	5	7	0
CCc1nnc(NC(=O)c2cc(-c3ccco3)nc3ccccc23)s1	10	51*	45	92*	65*	45*	-15	8.5*	23	-1
COc1ccc2c(c1)c1nc3ccccc3nc1n2CCn1c(=O)oc2ccccc21	-3	-2	-1	2	3	.	.	.	.	.
O=C(NCc1ccc2c(c1)OCO2)C1CC(=O)N(CCc2ccccc2)C1 (configuration not stated)	6	7	-2	-2	-10	-8	-8	.	.	.
Cc1ccc(/C=C2\C(=N)N3N=C(CC(=O)N4CCCCC4)SC3=NC2=O)cc1	1	-1	-1	1	-1	.	.	.	.	.
CC(CC(=O)OCC(=O)NCc1ccc(Cl)cc1)c1ccccc1 (configuration not stated)	2	0	0	-1	-11	.	.	.	.	.
Cc1ccc(CNC(=O)c2ccc(-n3cccc3)cc2)cc1	4	4	12	95*	55*	64*	-7	-2	13	5
Cc1noc(C)c1NC(=O)N(C)C[C@H]1Oc2ccc(NS(=O)(=O)c3cn(C)cn3)cc2C(=O)N([C@H](C)CO)C[C@@H]1C	0	2	-1	6	64*	3	-9	.	.	.
NS(=O)(=O)c1ccc(NC(=O)C2Cc3ccccc3CN2C(=O)c2ccco2)cc1 (configuration not stated)	3	14	15	59*	61*	66*	-7	7.9*	5	3
O=C(Nc1ccc(NC(=O)c2cccs2)cc1)c1ccc(Br)o1	29	22	42	54*	61*	72*	-12	-9	-1	-5
C=CCn1c(SCC(=O)N2CCOCC2)nc2scc(-c3ccco3)c2c1=O	22	21	9	77*	73*	26	-8	.	3	0
O=C(NCc1ccco1)c1c2c(nc3ccccc13)CCC2	2	12	28	84*	66*	51*	-18	8.3*	3	3
O=C(O)c1cccc(S(=O)(=O)Nc2ccc(-c3ccccc3)cc2)c1	9	6	-1	4	-1	.	.	.	.	.
COc1cccc(OCc2cc(C(=O)N(C)CCOc3ccc(C)cc3)no2)c1	4	-1	4	-1	55*	-19	-22	.	.	.
C=CCn1c(=O)[nH]c2nc3cc(N=CN(C)C)c(C)cc3nc2c1=O	-10	-35	0	12	-12	.	.	.	.	.
COc1ccc2cc3c(N)nn(C(=O)c4ccc(Cl)c([N+](=O)[O-])c4)c3nc2c1	89*	0	65*	83*	94*	74*	-17	8.2*	9	-8
O=C1c2ccccc2-c2onc3ccc(N4CCCC4)c1c23	-58	9	19	25	7	.	.	.	.	.
O=C(N/N=C/c1cccc([N+](=O)[O-])c1)c1cccc(Br)c1	-3	4	0	-2	-7	.	.	.	.	.
O=C(CSc1ccsc1[N+](=O)[O-])Nc1cccc(F)c1	3	-4	25	96*	75*	59*	-23	9.1*	10	0
O=C1NC(=S)S/C1=C/c1ccc(OC(=O)c2ccco2)cc1	-2	0	-7	3	-7	.	.	.	.	.
COc1ccc(C(=O)N/C(=C\c2ccc(Cl)cc2)C(=O)NCc2ccncc2)cc1	-3	-2	-2	79*	.	.	.	.	3	4
COC(=O)c1ccc(Cn2c(O)c(N=NC(N)=S)c3ccccc32)o1	2	-26	3	40	60*	-12	-20	.	.	.
SMILES	STEP inh	SUMO1-SIM PPI	LMPTP block	DNMT1 inh	Scp1 inh	Scp-1 conf	Scp-1 MG ctr	Scp1 DSF	DNMT1 confirm	DNMT1 interf
Cc1ccc2c(CC(=O)OCc3cc(=O)n4c(n3)sc3ccccc34)coc2c1	3	4	13	105*	66*	68*	-17	-1	5	6
Cc1ccc(NC(=O)COC(=O)C2CCC(=O)N2)c(S(=O)(=O)N2CCOCC2)c1 (configuration not stated)	-1	-1	-1	9	3	-1	-5	.	.	.
CCn1c(SCC(=O)O)nc2sc3c(c2c1=O)CCC3	26	11	10	71*	73*	50*	-19	-3	4	-2
O=c1oc2cc(OCc3ccc([N+](=O)[O-])cc3)ccc2c2c1CCCC2	-2	-7	1	15	-6	.	.	.	.	.
CC(=O)c1cccc(NC(=O)Cn2nc(-c3ccccc3Cl)ccc2=O)c1	0	0	1	-1	-3	.	.	.	.	.
CC(C)CN(CCCNC(=O)CN1C(=O)COc2ccc(S(=O)(=O)N3CCOCC3)cc21)CC(C)C	-3	-7	-5	0	-5	.	.	.	.	.
